Data from ChEMBL document CHEMBL4364256, “Design, synthesis and biological evaluation of antimicrobial diarylimine and -amine compounds targeting the interaction between the bacterial NusB and NusE proteins” (Eur J Med Chem, 2019).
≈ marks a conversion by molar mass, not a printed value.

Assays:
[1] = tested on: Pseudomonas aeruginosa; experiment: Antimicrobial activity against Pseudomonas aeruginosa ATCC 27853 incubated for 20 hrs by microdilution method; type: functional; details: ATCC 27853, 20 h
Procedure, shortened: (§1)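 Broth microdilution MIC testing done following CLSI guidelines.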

[2] = tested on: Enterococcus faecium; experiment: Antimicrobial activity against Enterococcus faecium ATCC 19433 incubated for 20 hrs by microdilution method; type: functional; details: ATCC 19433, 20 h; procedure, shortened: as §1
[3] = tested on: Bacillus subtilis; experiment: Inhibition of N-terminal LgBiT-fused Bacillus subtilis NusB expressed in Escherichia coli BL21(DE3)pLysS interaction with C- terminal SmBiT-fused Bacillus subtilis NusE expressed in Escherichia coli BL21(DE3)pLysS at 100 uM preincubated for 10 mins followed by NusE addition and measured after 10 mins by nano-glo luciferase assay relative to control
Procedure, shortened: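 NusB and NusE were mixed 1:1 at 1 µM in PBS, with compound at 100 µM. The read-out was percent inhibition of the NusB-NusE interaction.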

[4] = microbe, parasite or virus in culture; details: Enterobacter cloacae, ATCC 13047, 20 h
[5] = tested on: Acinetobacter baumannii; experiment: Antimicrobial activity against Acinetobacter baumannii ATCC 19606 incubated for 20 hrs by microdilution method; type: functional; details: ATCC 19606 = CIP 70.34 = JCM 6841, 20 h; procedure, shortened: as §1
[6] = tested on: Streptococcus pneumoniae; experiment: Antimicrobial activity against Streptococcus pneumoniae ATCC 49619 incubated for 20 hrs by microdilution method; type: functional; details: ATCC 49619, 20 h; procedure, shortened: as §1
[7] = tested on: Staphylococcus aureus; experiment: microbe, parasite or virus in culture; details: ATCC 25923, 20 h
[8] = tested on: Staphylococcus aureus; experiment: microbe, parasite or virus in culture; details: ATCC 29213, 20 h

Compound: O=[N+]([O-])c1ccc(O)c(/C=N/c2ccc(Cl)cc2)c1
- MIC [1]: > 256 µg/mL
- MIC [2]: 256 µg/mL (≈ 925 µM)
- inhibition [3]: 50%
- MIC [4]: > 256 µg/mL
- MIC [5]: > 256 µg/mL
- MIC [6]: 64 µg/mL (≈ 231 µM)
- MIC [7]: 8 µg/mL (≈ 28.9 µM)
- MIC [8]: 32 µg/mL (≈ 116 µM)

Compound: C#Cc1cccc(NCc2ccc([N+](=O)[O-])cc2O)c1
- MIC [1]: > 256 µg/mL
- MIC [2]: 32 µg/mL (≈ 119 µM)
- inhibition [3]: 48.2%
- MIC [4]: > 256 µg/mL
- MIC [5]: 64 µg/mL (≈ 239 µM)
- MIC [6]: 16 µg/mL (≈ 59.6 µM)
- MIC [7]: 8 µg/mL (≈ 29.8 µM)
- MIC [8]: 8 µg/mL (≈ 29.8 µM)

Compound: O=[N+]([O-])c1ccc(O)c(CNc2ccccc2)c1
- MIC [1]: > 256 µg/mL
- MIC [2]: 128 µg/mL (≈ 524 µM)
- inhibition [3]: 4.6%
- MIC [4]: > 256 µg/mL
- MIC [5]: 256 µg/mL (≈ 1050 µM)
- MIC [6]: 64 µg/mL (≈ 262 µM)
- MIC [7]: 16 µg/mL (≈ 65.5 µM)
- MIC [8]: 32 µg/mL (≈ 131 µM)

Compound: O=[N+]([O-])c1ccc(O)c(CNc2cccc(C(F)(F)F)c2)c1
- MIC [1]: > 256 µg/mL
- MIC [2]: 16 µg/mL (≈ 51.2 µM)
- inhibition [3]: 61.7%
- MIC [4]: 256 µg/mL (≈ 820 µM)
- MIC [5]: 64 µg/mL (≈ 205 µM)
- MIC [6]: 16 µg/mL (≈ 51.2 µM)
- MIC [7]: 4 µg/mL (≈ 12.8 µM)
- MIC [8]: 4 µg/mL (≈ 12.8 µM)

Compound: C#Cc1cccc(NCc2cc(CC#N)ccc2O)c1
- MIC [1]: > 256 µg/mL
- MIC [2]: 32 µg/mL (≈ 122 µM)
- inhibition [3]: 44.7%
- MIC [4]: > 256 µg/mL
- MIC [5]: > 256 µg/mL
- MIC [6]: 8 µg/mL (≈ 30.5 µM)
- MIC [7]: 64 µg/mL (≈ 244 µM)
- MIC [8]: 32 µg/mL (≈ 122 µM)

Compound: O=[N+]([O-])c1ccc(O)c(/C=N/c2cccc(O)c2)c1
- MIC [1]: > 256 µg/mL
- MIC [2]: > 256 µg/mL
- inhibition [3]: 96.3%
- MIC [4]: > 256 µg/mL
- MIC [5]: > 256 µg/mL
- MIC [6]: 256 µg/mL (≈ 991 µM)
- MIC [7]: 16 µg/mL (≈ 62 µM)
- MIC [8]: 64 µg/mL (≈ 248 µM)

Compound: C#Cc1cccc(NCc2cccc([N+](=O)[O-])c2)c1
- MIC [1]: > 256 µg/mL
- MIC [2]: > 256 µg/mL
- inhibition [3]: 33.1%
- MIC [4]: > 256 µg/mL
- MIC [5]: > 256 µg/mL
- MIC [6]: > 256 µg/mL
- MIC [7]: > 256 µg/mL
- MIC [8]: > 256 µg/mL

Compound: CC(C)(C)c1cccc(/N=C/c2cc([N+](=O)[O-])ccc2O)c1
- MIC [1]: > 256 µg/mL
- MIC [2]: > 256 µg/mL
- inhibition [3]: 51.3%
- MIC [4]: > 256 µg/mL
- MIC [5]: 128 µg/mL (≈ 429 µM)
- MIC [6]: 256 µg/mL (≈ 858 µM)
- MIC [7]: 4 µg/mL (≈ 13.4 µM)
- MIC [8]: 16 µg/mL (≈ 53.6 µM)

Compound: O=C(O)c1cccc(/N=C/c2cc([N+](=O)[O-])ccc2O)c1
- MIC [1]: > 256 µg/mL
- MIC [2]: > 256 µg/mL
- inhibition [3]: 78.5%
- MIC [4]: > 256 µg/mL
- MIC [5]: 64 µg/mL (≈ 224 µM)
- MIC [6]: 16 µg/mL (≈ 55.9 µM)
- MIC [7]: 4 µg/mL (≈ 14 µM)
- MIC [8]: 16 µg/mL (≈ 55.9 µM)

Compound: O=[N+]([O-])c1ccc(O)c(/C=N/c2ccc(O)cc2)c1
- MIC [1]: > 256 µg/mL
- MIC [2]: > 256 µg/mL
- inhibition [3]: 89.1%
- MIC [4]: > 256 µg/mL
- MIC [5]: > 256 µg/mL
- MIC [6]: 64 µg/mL (≈ 248 µM)
- MIC [7]: 4 µg/mL (≈ 15.5 µM)
- MIC [8]: 8 µg/mL (≈ 31 µM)
